From ChEMBL document CHEMBL1157095, “Antimalarial versus cytotoxic properties of dual drugs derived from 4-aminoquinolines and Mannich bases: interaction with DNA” (J Med Chem, 2010)
Activity calls are given as the source filed them. The calls are words filed in the database; no cut-off is given here.

Legend:
[1] = system: Plasmodium falciparum; assay: Antiplasmodial activity against chloroquine-susceptible Plasmodium falciparum 3D7 infected in human erythrocytes assessed as inhibition of [3H]hypoxanthine uptake after 48 hrs; type: functional, organism-based
Procedure, shortened: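 Culture in RPMI 1640 with 10% human serum, 25 mM HEPES, 25 mM NaHCO3, A-positive blood, 10% O2/5% CO2/85% N2, 37 C. Isotopic microtest: 0.5% parasitemia, 1.5% hematocrit, 1 μCi tritiated hypoxanthine at time zero, 48 h; freeze-thaw lysis, filter harvest, scintillation count. IC50 = 50% uptake versus drug-free control, nonlinear regression of log dose-response curves.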

[2] = system: Plasmodium falciparum; assay: Antiplasmodial activity against chloroquine-susceptible Plasmodium falciparum D6 infected in human erythrocytes assessed as inhibition of [3H]hypoxanthine uptake after 48 hrs; type: functional, organism-based
Procedure, shortened: (§1)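 Strains were cultured in A-positive human blood in RPMI 1640 with 10% human serum, 25 mM HEPES and 25 mM NaHCO3, under 10% O2/5% CO2/85% N2 at 37 °C. Microtests used 0.5% parasitemia and 1.5% hematocrit. Tritiated hypoxanthine (1 μCi/well) was added at time zero, then 48 h incubation, freeze-thaw, harvest and scintillation counting. IC50 was taken by nonlinear regression against drug-free controls.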

[3] = system: Plasmodium falciparum; assay: Antiplasmodial activity against chloroquine-susceptible Plasmodium falciparum 8425 infected in human erythrocytes assessed as inhibition of [3H]hypoxanthine uptake after 48 hrs; type: functional, organism-based; procedure, shortened: as §1
[4] = system: Plasmodium falciparum; assay: Antiplasmodial activity against chloroquine-susceptible Plasmodium falciparum Voll infected in human erythrocytes assessed as inhibition of [3H]hypoxanthine uptake after 48 hrs; type: functional, organism-based; procedure, shortened: as §1
[5] = system: Plasmodium falciparum; assay: Antiplasmodial activity against chloroquine-susceptible Plasmodium falciparum L1 infected in human erythrocytes assessed as inhibition of [3H]hypoxanthine uptake after 48 hrs; type: functional, organism-based; procedure, shortened: as §1
[6] = system: Plasmodium falciparum; assay: Antiplasmodial activity against chloroquine-susceptible Plasmodium falciparum PA infected in human erythrocytes assessed as inhibition of [3H]hypoxanthine uptake after 48 hrs; type: functional, organism-based; procedure, shortened: as §1
[7] = system: Plasmodium falciparum; assay: Antiplasmodial activity against chloroquine-susceptible Plasmodium falciparum Bres infected in human erythrocytes assessed as inhibition of [3H]hypoxanthine uptake after 48 hrs; type: functional, organism-based; procedure, shortened: as §1
[8] = system: Plasmodium falciparum; assay: Antiplasmodial activity against chloroquine-susceptible Plasmodium falciparum FCR3 infected in human erythrocytes assessed as inhibition of [3H]hypoxanthine uptake after 48 hrs; type: functional, organism-based; procedure, shortened: as §1
[9] = system: Plasmodium falciparum; assay: Antiplasmodial activity against chloroquine-susceptible Plasmodium falciparum W2 infected in human erythrocytes assessed as inhibition of [3H]hypoxanthine uptake after 48 hrs; type: functional, organism-based; procedure, shortened: as §1
[10] = system: Plasmodium falciparum; assay: Antiplasmodial activity against chloroquine-susceptible Plasmodium falciparum K2 infected in human erythrocytes assessed as inhibition of [3H]hypoxanthine uptake after 48 hrs; type: functional, organism-based; procedure, shortened: as §1
[11] = system: Plasmodium falciparum; assay: Antiplasmodial activity against chloroquine-susceptible Plasmodium falciparum K14 infected in human erythrocytes assessed as inhibition of [3H]hypoxanthine uptake after 48 hrs; type: functional, organism-based; procedure, shortened: as §1
[12] = system: Plasmodium falciparum; assay: Antiplasmodial activity against chloroquine-susceptible Plasmodium falciparum FCM29 infected in human erythrocytes assessed as inhibition of [3H]hypoxanthine uptake after 48 hrs; type: functional, organism-based; procedure, shortened: as §1
[13] = system: Plasmodium falciparum; assay: Antiplasmodial activity against chloroquine-susceptible Plasmodium falciparum NF54 infected in human erythrocytes assessed as inhibition of [3H]hypoxanthine uptake after 48 hrs; type: functional, organism-based
Procedure, shortened: (§2)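 Asynchronous ring-stage cultures in human A Rh+ erythrocytes (RPMI 1640, HEPES, NaHCO3, hypoxanthine, 0.5% Albumax II, 5% CO2, 37 C), 1% parasitemia; top final drug concentration 30 μM. After 24 h, [3H]-hypoxanthine (0.2 μCi/well) added, further 48 h incubation; plates freeze-thawed, harvested, uptake counted; IC50 calculated.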

[14] = system: Plasmodium falciparum; assay: Antiplasmodial activity against chloroquine, pyrimethamine, cycloguanil-resistant Plasmodium falciparum K1 infected in human erythrocytes assessed as inhibition of [3H]hypoxanthine uptake after 48 hrs; type: functional, organism-based; procedure, shortened: as §2
[15] = system: Plasmodium falciparum; assay: Antiplasmodial activity against chloroquine-resistant Plasmodium falciparum Dd2 infected in human erythrocytes assessed as inhibition of [3H]hypoxanthine uptake after 48 hrs; type: functional, organism-based
Procedure, shortened: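 Ring-stage infected erythrocytes (0.5% parasitemia, 2.5% hematocrit) exposed to compounds 48 h, then radioactive hypoxanthine 24 h; radioactivity in precipitable material taken as proliferation index for IC50.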

[16] = system: MRC5; assay: Cytotoxicity against human MRC5 after 3 days; type: cell-based; conditions: MRC5, 72 h
Procedure, shortened: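 MRC-5SV2 cells were grown in Earle's MEM with 5% FCSi and plated at about 10^4 cells/well. After 3 days of incubation, viability was read fluorimetrically with resazurin (ex 550/em 590 nm). Growth reduction was expressed relative to untreated control wells, and CC50 was derived.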

[17] = system: NCH89; assay: Antiproliferative activity against human carmustine-resistant NCH-89 cells assessed as BrdU incorporation after 48 hrs; type: functional, cell-based; conditions: NCH89, 48 h
Procedure, shortened: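 NCH89 glioblastoma cells were seeded at 7 × 10^3 cells/well in replicate wells for 24 h. Compound was then added at 0.1-100 μM. After 48 h, BrdU was added at 100 μM final, and incorporation was detected with a BrdU labeling/detection kit.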

[18] = molecular target: Nucleic Acid; assay: Binding affinity to pUC18 DNA at pH 7.5 by UV-Vis spectrophotometry analysis; type: nucleic-acid assay
Procedure, shortened: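 A 10 μM drug solution was titrated at room temperature with linearized pUC18 DNA (50% AT), 0.1-50 μM base pairs final. Buffer was TE (10 mM Tris-HCl, 0.1 mM EDTA) with 5 mM NaCl, ionic strength 12 mM. UV-Vis absorption spectra were recorded at 220-380 nm. Kd = DNA concentration at which half the drug is bound.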

[19] = molecular target: Nucleic Acid; assay: Binding affinity to pUC18 DNA at pH 7.5 by spectrofluorimetry analysis; type: nucleic-acid assay
Procedure, shortened: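 A 1-10 μM drug solution was titrated at room temperature with linearized pUC18 DNA (50% AT), 0.1-50 μM base pairs final, in TE buffer with 5 mM NaCl (ionic strength 12 mM). Fluorescence used excitation at 320 nm and emission at 340-500 nm, corrected for buffer and instrument response. Kd = DNA concentration giving half-bound drug.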

[20] = system: Nucleic Acid; assay: Binding affinity to pUC18 DNA containing 50% AT assessed as maximum melting temperature at 1 uM by spectrophotometry analysis; type: nucleic-acid assay
Procedure, shortened: (§3)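 Drug at 1 μM was mixed with DNA at 15 μM base pairs (15:1 bp:drug) in TE with 5 mM NaCl. Absorbance at 260 nm was recorded from 30-97 °C at 0.5 °C/min, with readings every 0.5 °C. Curves were normalized, smoothed and differentiated. Tmmax = derivative peak maximum; Tmint = middle of the integrated area; Tm1/2 = middle of the peak at half height.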

[21] = system: Nucleic Acid; assay: Binding affinity to pUC18 DNA containing 50% AT assessed as middle of the peak at half height melting temperature at 1 uM by spectrophotometry analysis; type: nucleic-acid assay; procedure, shortened: as §3
[22] = system: Nucleic Acid; assay: Binding affinity to pUC18 DNA containing 50% AT assessed as middle of the integrated surface melting temperature at 1 uM by spectrophotometry analysis; type: nucleic-acid assay; procedure, shortened: as §3
[23] = system: Nucleic Acid; assay: Binding affinity to polydAdT DNA containing 100% AT assessed as maximum melting temperature at 1 uM by spectrophotometry analysis; type: nucleic-acid assay; procedure, shortened: as §3
[24] = system: Nucleic Acid; assay: Binding affinity to polydAdT DNA containing 100% AT assessed as middle of the peak at half height melting temperature at 1 uM by spectrophotometry analysis; type: nucleic-acid assay; procedure, shortened: as §3
[25] = system: Nucleic Acid; assay: Binding affinity to polydAdT DNA containing 100% AT assessed as middle of the integrated surface melting temperature at 1 uM by spectrophotometry analysis; type: nucleic-acid assay; procedure, shortened: as §3
[26] = system: Mus musculus; assay: Toxicity in ip dosed Swiss mouse assessed as mortality at 50 mg/kg, ip; type: organism-based; parameters: dose 50 mg/kg, route intraperitoneal; conditions: in vivo
Procedure, shortened: (§4)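 Peters 4-day suppressive test, P. berghei ANKA: 18-20 g mice infected iv with 2 × 10^6 parasitized red cells day 0; compounds freshly made in 10% DMSO in sterile PBS, given ip from 2 h postinfection and on days 1-3; daily dose 30 mg/kg or 50 mg/kg; deaths recorded.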

[27] = system: Mus musculus; assay: Toxicity in ip dosed Swiss mouse assessed as mortality at 30 mg/kg, ip; type: organism-based; parameters: dose 30 mg/kg, route intraperitoneal; conditions: in vivo; procedure, shortened: as §4
[28] = system: Plasmodium berghei; assay: Antiplasmodial activity against Plasmodium berghei ANKA infected in Swiss mice (Mus musculus) assessed as reduction of parasitaemia at 50 mg/kg, intraperitoneally daily for 4 days; type: functional, organism-based; parameters: dose 50 mg/kg
Procedure, shortened: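 Swiss mice (18-20 g) infected intravenously on day 0 with 2 × 10^6 P. berghei ANKA parasitized red cells. Compound was freshly prepared in 10% DMSO in sterile PBS and given ip, first 2 h postinfection, then on days +1-3 (4-day suppressive test). On day +4, parasitemia was counted microscopically on Giemsa-stained tail-blood films.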

| SMILES | IC50 [1] [nM] | IC90 [1] [nM] | IC50 [2] [nM] | IC90 [2] [nM] | IC50 [3] [nM] | IC90 [3] [nM] | IC50 [4] [nM] | IC90 [4] [nM] | IC50 [5] [nM] | IC90 [5] [nM] | IC50 [6] [nM] | IC90 [6] [nM] | IC50 [7] [nM] | IC90 [7] [nM] | IC50 [8] [nM] | IC90 [8] [nM] | IC50 [9] [nM] | IC90 [9] [nM] | IC50 [10] [nM] | IC90 [10] [nM] | further results |
| --- | --- | --- | --- | --- | --- | --- | --- | --- | --- | --- | --- | --- | --- | --- | --- | --- | --- | --- | --- | --- | --- |
| CCNCc1cc(Nc2ccnc3cc(Cl)ccc23)ccc1O [DESETHYL AMODIAQUINE] | 19.5 | 31.4 | 17.5 | 37 | 26.4 | 41.4 | 77.5 | 113 | 86.1 | 125 | 72.8 | 106 | 100 | 143 | 79.1 | 130 | 146 | 202 | 91.2 | 144 | IC50 [11]: 160 nM; IC90 [11]: 220 nM; IC50 [12]: 318 nM; IC90 [12]: 407 nM |
| CC(C)NCCNc1ccnc2cc(Cl)ccc12 | 35.2 | 65.6 | 35.6 | 67.8 | 29 | 59.4 | 63.7 | 135 | 63.2 | 132 | 64 | 107 | 129 | 218 | 86.1 | 164 | 169 | 320 | 130 | 285 | IC50 [13]: 8.9 nM; IC50 [14]: 47.4 nM; IC50 [15]: 22.6 nM; IC50 [11]: 171 nM; IC90 [11]: 316 nM; IC50 [12]: 239 nM; IC90 [12]: 369 nM; IC50 [16]: 64 µM; IC50 [17]: 30.4 µM; Kd [18]: 17.5 µM; Kd [19]: 8 µM; Tm [20]: 73 °C; Tm [21]: 74.5 °C; Tm [22]: 73.9 °C; Tm [23]: 46.6 °C; Tm [24]: 46.5 °C; Tm [25]: 46.5 °C |
| Clc1ccc2c(NCCNC(CCN3CCCCC3)c3ccccc3)ccnc2c1 (stereo unspecified) | 9.9 | 15.8 | 10.9 | 16 | 8 | 12.8 | 38.5 | 68.4 | 43.9 | 73.5 | 41.2 | 68.9 | 46.5 | 76.7 | 44.2 | 73.1 | 44 | 74.6 | 58.1 | 105 | IC50 [13]: 8.7 nM; IC50 [14]: 32.6 nM; IC50 [15]: 23.9 nM; IC50 [11]: 76 nM; IC90 [11]: 205 nM; IC50 [12]: 135 nM; IC90 [12]: 296 nM; IC50 [16]: 8 µM; Activity [26]: Toxic; Activity [27]: Toxic; Activity [28]: Active; IC50 [17]: 5.6 µM; Kd [18]: 1 µM; Kd [19]: 4 µM; Tm [20]: 73 °C; Tm [21]: 75 °C; Tm [22]: 74.4 °C; Tm [23]: 46 °C; Tm [24]: 46.5 °C; Tm [25]: 46.4 °C |
